An excerpt weighted towards active compounds, which were near 3.9% of everything screened.
FXN GAA850 act: FXN promoter activators, primary screen, cell-based, luciferase luminescence, HEK293 lucGAA850; HEK293 lucGAA850 FXN promoter luciferase reporter, 24 h; percent of 10 µM SAHA response; activation, % at 6 µM; hit rate 0.56% among 360,000;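 active = activation above the average of all compounds screened plus 3 SD, cutoff fixed separately per campaign, cut at about 7.5% in these data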;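 also: 0% = DMSO wells and 100% = 10 µM SAHA wells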
HIF act: HIF pathway transcriptional activators, primary screen, cell-based, U2OS HRE-luciferase, luminescence. U2OS HRE-luciferase reporter; normalized: DMSO 0%, desferrioxamine 100%. activation, % at 7.5 µM (by protocol). hit rate 0.32% among 300,000;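 active = mean activation of at least 10% of the iron chelator positive control signal, with at least half of replicates also reaching 10%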
AHR activator: AHR activators, primary screen, cell-based, luminescence, luciferase reporter, human. activation, % at 5 µM. hit rate 2.5% among 320,000. AID 2796, 2010. Aryl hydrocarbon receptor (Homo sapiens), P35869. AHR-responsive luciferase reporter cells; in the data active = activation above about 47%;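 also: 0% = vehicle wells and 100% = reference agonist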
ABCB6 inh MLPCN: ABCB6 transporter inhibitors, primary screen, K562-ABCB6 cells, flow cytometry, MLPCN library; ATP-binding cassette sub-family B member 6 (Homo sapiens), Q9NP58; K562-ABCB6 porphyrin accumulation, 1 h; stronger effect = lower value; fluorescence ratio to DMSO, % at 10 µM; hit rate 0.19% among 360,000;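 active = fluorescence ratio to DMSO below 75%, the collection mean minus 3 SD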;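 also: signal is porphyrin accumulated inside mitochondria; 100% equals median channel fluorescence of DMSO control wells; lower ratio means ABCB6 inhibition with less porphyrin fluorescence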
Target sequence (Q9NP58 whole entry, looked up): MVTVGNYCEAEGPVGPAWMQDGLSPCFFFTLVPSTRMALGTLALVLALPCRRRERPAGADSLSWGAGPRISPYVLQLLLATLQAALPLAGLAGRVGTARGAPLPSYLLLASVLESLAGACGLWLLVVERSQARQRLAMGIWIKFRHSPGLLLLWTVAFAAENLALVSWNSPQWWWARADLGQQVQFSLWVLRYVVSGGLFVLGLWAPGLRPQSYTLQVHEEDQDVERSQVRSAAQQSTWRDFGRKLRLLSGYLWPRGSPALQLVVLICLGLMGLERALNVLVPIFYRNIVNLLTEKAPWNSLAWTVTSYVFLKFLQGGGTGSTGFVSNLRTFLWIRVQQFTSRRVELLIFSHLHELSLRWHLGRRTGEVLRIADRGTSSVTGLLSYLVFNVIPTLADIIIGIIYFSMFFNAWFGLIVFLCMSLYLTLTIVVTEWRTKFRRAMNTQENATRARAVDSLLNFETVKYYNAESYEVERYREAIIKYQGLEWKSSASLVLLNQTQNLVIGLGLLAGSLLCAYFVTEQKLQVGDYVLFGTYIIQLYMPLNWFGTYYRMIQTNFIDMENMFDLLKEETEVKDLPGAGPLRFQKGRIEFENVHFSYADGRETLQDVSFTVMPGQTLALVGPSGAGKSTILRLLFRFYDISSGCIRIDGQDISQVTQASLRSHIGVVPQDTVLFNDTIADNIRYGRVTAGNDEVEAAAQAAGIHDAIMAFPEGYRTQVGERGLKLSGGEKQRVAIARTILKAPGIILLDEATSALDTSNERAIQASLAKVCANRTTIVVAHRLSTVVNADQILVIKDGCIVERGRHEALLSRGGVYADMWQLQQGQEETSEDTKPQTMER
SR-BI uptake up: activators of SR-BI mediated DiI-HDL uptake, primary screen, ldlA[mSR-BI] CHO cells, DiI fluorescence | 3 h; 100 = double the neutral-control signal | activation, % at 12.5 µM | hit rate 0.096% among 320,000 | AID 504775, 2011;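 active = mean replicate activation of at least 60% and every replicate at or above 60%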;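 also: 0% = median plate neutral-control signal and 100% = twice that signal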
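system = CHO ldlA[mSR-BI] cells, LDL receptor-null, SR-BI overexpressing | medium = Ham's F12 with 0.5% BSA, HEPES 25 mM, pH 7.4 | probe or stimulus = DiI-HDL 10 µg/mL | compound dosing = single-point compound dose | incubation = compound exposure 3 h, 37 °C | technique = DiI fluorescence, bottom read | read-out = cell-associated DiI fluorescence as measure of HDL uptake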
SR-BI HDL uptake: inhibitors of SR-BI mediated HDL lipid uptake, primary screen, ldlA[mSR-BI] cells, fluorescence, single point. Scavenger receptor class B member 1 (Mus musculus), Q61009. hit rate 0.96% among 320,000. inhibition, % at 12.5 µM. ldlA[mSR-BI] CHO cells, DiI-HDL uptake fluorescence, 3 h. AID 488896, 2010;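 active = mean replicate inhibition of at least 70% and a set share of replicates each scoring 70 or more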;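 also: 0% = median of neutral control wells and 100% = median of positive control wells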
The depositor's hits bear a star; x = no result given.

SMILES	FXN GAA850 act	HIF act	AHR activator	ABCB6 inh MLPCN	SR-BI uptake up	SR-BI HDL uptake
O=C(Cc1cccc(NC(=O)C2CCCN(C(=O)CCc3ccccc3)C2)c1)Nc1cccc(C(=O)N2CCCC2)c1 (centres undefined)	-1	x	0	98	-78	78*
Clc1ccc(-c2n[nH]c3c2CCCC3)cc1	3	2	56*	93	-10	10
CCOC(=O)N1CCN(C(=O)CSCC(=O)Nc2nc(-c3ccc(-c4ccccc4)cc3)cs2)CC1	-8	4	-9	92	-85	85*
CC1CC1C(=O)Nc1nc(-c2cccs2)c(-c2cccs2)s1 (centres undefined)	3	1	78*	99	-42	42
CC(C)n1c(-c2ccco2)csc1=Nc1cccnc1	1	0	37	85	-18	18
Nc1nc(-c2ccccn2)nc(N)c1Cc1ccccc1F	4	4	19	98	5	-5
COc1cc(/C=C(/C(=O)c2cccs2)c2nc3ccccc3[nH]2)cc(OC)c1O	-2	7	114*	92	4	-4
O=C(CSc1ncnc2c1cnn2-c1ccc(F)cc1)NCC1CCCO1 (centres undefined)	-1	0	-6	92	5	-5
CC(=O)Nc1c(C(=O)O)oc2ccccc12	0	0	8	100	-2	2
COc1cc(Cl)c(NC2=CC(=O)C(=O)c3ccccc32)c(OC)c1	-3	x	29	103	-90	90*
O=C(c1ccccc1-c1nc(-c2ccc(F)cc2)no1)N1CCCC1	0	0	50*	96	-57	57
COc1cc(NC(=O)c2ccccc2)c(OC)cc1NC(=O)CN1C(=O)NC2(CCCCC2)C1=O	-2	x	7	105	-77	77*
O=C(N/N=C/c1ccccc1[N+](=O)[O-])c1ccc(COc2ccccc2-c2ccccc2)cc1	2	0	15	97	-77	77*
NNC(=O)c1csc(-c2ccccc2)n1	1	0	13	103	2	-2
Cc1ccc2c(c1)[nH]c1c(=O)n(CCCN3CCOCC3)cnc12	-2	1	35	98	26	-26
CCc1sc(C(=O)Nc2cc(Cl)ccc2N2CCCCC2)cc1C	2	-1	1	93	-68	68
COc1ccc(NC(=O)c2cc(-c3cccs3)on2)c(OC)c1	0	0	1	90	-7	7
Nc1nc(SCc2nc(-c3ccccc3)no2)[nH]c(=O)c1-c1ccccc1	3	0	2	107	14	-14
O=[N+]([O-])c1ccc(COc2ccc(-c3[nH]ncc3-c3ccccc3)c(O)c2)cc1	3	-1	57*	92	-14	14
O=C(c1ccc([N+](=O)[O-])cc1)N1CCN(Cc2ccccc2)CC1	0	0	8	100	4	-4
COc1ccc(NC(=O)c2ccccc2[N+](=O)[O-])cc1	2	1	2	96	18	-18
O=C(O)CCC1(C(=O)O)CCC(=O)c2ccccc21 (centres undefined)	0	x	x	99	-12	12
Oc1ccccc1C=NN=Cc1c(O)ccc2ccccc12	5	x	x	99	-12	12
Fc1ccc(C2c3[nH]c4ccccc4c3CCN2Cc2ccoc2)cc1 (centres undefined)	0	0	51*	104	-22	22
Nc1n[nH]c(N)c1N=Nc1ccccc1F	-1	-1	2	98	-16	16
SMILES	FXN GAA850 act	HIF act	AHR activator	ABCB6 inh MLPCN	SR-BI uptake up	SR-BI HDL uptake
O=C(NCCc1ccccc1)C1CCC(=O)N(CCCN2CCCC2=O)C1 (centres undefined)	0	0	3	87	33	-33
CCC1CCCCN1C(=O)COc1ccc2c(c1)OCO2 (centres undefined)	2	0	48*	98	7	-7
COc1ccc([C@@H]2[C@@H]3C(=O)N(C(C)(C)C)C(=O)[C@@H]3[C@]3(Cc4ccc(Cl)cc4)C(=O)N(c4cccc(Br)c4)C(=O)N23)cc1	1	-5	-1	96	1	-1
CCOC(=O)c1c(C)[nH]c(NC(=O)Nc2ccc(NC(C)=O)cc2)c1C	-1	-1	x	101	-13	13
COc1ccc(NC(=O)C(Sc2nnc3ccccn23)c2ccccc2)cc1Cl (centres undefined)	2	0	5	98	82*	-82
c1ccc(-c2nc3ccccc3c3nc4ccccc4n23)cc1	3	-1	52*	96	-6	6
O=C(Nc1ccc(Cl)cc1)Nc1ccccc1Sc1ncc([N+](=O)[O-])s1	3	4	66*	99	-30	30
N#Cc1nc(-c2ccco2)oc1N1CCCC1	2	0	4	100	-6	6
O=C(NC1CCCCC1)C(c1ccc2ncccc2c1)N(Cc1ccccc1)C(=O)c1cccs1 (centres undefined)	-3	-1	0	99	-8	8
CCN1C(=O)[C@H]2[C@H]3CN=C(SCc4ccccc4)N3[C@@](C)(C(=O)OC)[C@H]2C1=O	0	x	x	99	19	-19
Cc1cc(O)c2c(c1O)C(=O)[C@]13C(=C2O)C(=O)[C@@H]2[C@@H](O)[C@H]1[C@@H]1[C@H](O)[C@H]3C(=O)C3=C(O)c4c(O)cc(C)c(O)c4C(=O)[C@]312	-11	x	-16	266	-95	95*
CC(C)(C)c1nn(-c2ccccc2)c2[nH]c(=O)c(CNc3ccc4c(c3)OCCO4)cc12	-12	0	3	103	4	-4
CNc1nc(-c2ccc3c(c2)CCN3C(=O)CC(C)(C)C)c(C)s1	1	2	1	105	-73	73*
CC(=O)C[C@@H](O)CC(=O)[C@H]1OC(=O)[C@@H](C)C/C=C\Cc2ccccc21	1	x	1	98	1	-1
CCOC(=O)Cc1cc(-c2ccc(F)cc2)nc2ccc3ccccc3c12	-1	1	61*	108	-63	63
O=[N+]([O-])c1ccc(-c2ccc(/C=N/Nc3nc(NCc4ccccc4)nc(N4CCOCC4)n3)o2)cc1	0	0	4	206	-36	36
CCOc1ccc(OCC)c(NS(=O)(=O)c2cccc3nsnc23)c1	-1	0	31	92	410*	-410
COc1ccc(C2=Nc3nc(-c4ccccc4)cn3C(c3ccc(OC)cc3)C2)cc1 (centres undefined)	-3	0	x	106	-27	27
COC(=O)CCC(=O)NC1CC(C)(C)Cc2c1cnn2-c1ccccc1 (centres undefined)	1	1	x	83	-10	10
CCCN1Cc2cccc(C(=O)NC(CC(=O)OCC)c3ccc(OCC)c(OC)c3)c2C1=O (centres undefined)	2	0	3	93	-19	19
Cc1ccc(Nc2nc(Nc3ccc(C)cc3)nc(SC3=NCCS3)n2)cc1	0	1	60*	95	-43	43

Assay outcomes from PubChem.
